Reference: the M2OR odorant receptor database

Assays:
Details in all cases: stereoisomer not certain
OR4P4 (Homo sapiens) = OR4P4 (Homo sapiens) (UniProt Q8NGL7)
Summary of the method: (§1)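 Transient luciferase assays in mammalian cell lines were common, though methods varied by source. The values come from published papers and their supplementary material, with extra details from the original authors when needed. Responsive refers to a measured signal the original authors judged statistically different from baseline, and non-responsive (inactive) to the remainder.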

OR4Q3 (Homo sapiens) = target: T1, OR4Q3 (Homo sapiens) (UniProt Q8NH05)
T1 sequence (whole entry): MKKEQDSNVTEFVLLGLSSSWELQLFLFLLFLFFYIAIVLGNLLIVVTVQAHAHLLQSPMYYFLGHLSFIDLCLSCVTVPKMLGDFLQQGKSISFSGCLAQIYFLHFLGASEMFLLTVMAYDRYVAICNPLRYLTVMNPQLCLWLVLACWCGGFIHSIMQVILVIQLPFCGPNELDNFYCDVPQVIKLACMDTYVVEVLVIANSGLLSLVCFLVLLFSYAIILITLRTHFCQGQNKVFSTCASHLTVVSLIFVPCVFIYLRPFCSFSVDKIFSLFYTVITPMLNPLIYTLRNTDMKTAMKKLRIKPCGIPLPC
Summary of the method: as §1

OR4Q3 T135A = system: OR4Q3 T135A
Sequence of OR4Q3 T135A (as listed by the source, stated change not applied): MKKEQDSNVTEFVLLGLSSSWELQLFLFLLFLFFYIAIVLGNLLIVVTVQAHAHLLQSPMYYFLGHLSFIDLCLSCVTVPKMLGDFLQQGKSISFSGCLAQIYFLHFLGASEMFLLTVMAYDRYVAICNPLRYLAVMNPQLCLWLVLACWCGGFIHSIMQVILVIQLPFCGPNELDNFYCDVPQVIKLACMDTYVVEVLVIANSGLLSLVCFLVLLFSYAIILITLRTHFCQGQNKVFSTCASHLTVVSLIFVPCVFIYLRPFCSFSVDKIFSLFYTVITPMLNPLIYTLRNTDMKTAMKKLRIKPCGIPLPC
Summary of the method: as §1

OR4S1 (Homo sapiens) = OR4S1 (Homo sapiens) (UniProt Q8NGB4)
Sequence of OR4S1 (Homo sapiens) (Q8NGB4 whole entry): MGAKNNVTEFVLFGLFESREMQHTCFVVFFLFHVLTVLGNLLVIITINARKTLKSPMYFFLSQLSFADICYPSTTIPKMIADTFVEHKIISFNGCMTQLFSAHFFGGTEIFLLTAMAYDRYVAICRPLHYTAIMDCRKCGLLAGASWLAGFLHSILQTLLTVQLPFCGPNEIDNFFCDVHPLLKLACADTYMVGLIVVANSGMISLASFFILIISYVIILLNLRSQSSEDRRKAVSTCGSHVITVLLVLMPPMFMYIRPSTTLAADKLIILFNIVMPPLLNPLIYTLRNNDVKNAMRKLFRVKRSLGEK
Summary of the method: as §1

OR4S2 (Homo sapiens) = OR4S2 (Homo sapiens) (UniProt Q8NH73)
Sequence of OR4S2 (Homo sapiens) (Q8NH73 whole entry): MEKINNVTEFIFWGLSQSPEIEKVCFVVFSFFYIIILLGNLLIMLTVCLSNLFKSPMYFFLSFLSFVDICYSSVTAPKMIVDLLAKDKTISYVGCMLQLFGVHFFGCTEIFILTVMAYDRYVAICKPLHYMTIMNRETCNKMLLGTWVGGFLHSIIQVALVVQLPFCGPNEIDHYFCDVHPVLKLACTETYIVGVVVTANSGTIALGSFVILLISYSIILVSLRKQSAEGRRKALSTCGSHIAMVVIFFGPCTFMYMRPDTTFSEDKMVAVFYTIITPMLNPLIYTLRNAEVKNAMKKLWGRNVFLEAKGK
Summary of the method: as §1

OR4X1 (Homo sapiens) = OR4X1 (Homo sapiens) (UniProt Q8NH49)
Sequence of OR4X1 (Homo sapiens) (Q8NH49 whole entry): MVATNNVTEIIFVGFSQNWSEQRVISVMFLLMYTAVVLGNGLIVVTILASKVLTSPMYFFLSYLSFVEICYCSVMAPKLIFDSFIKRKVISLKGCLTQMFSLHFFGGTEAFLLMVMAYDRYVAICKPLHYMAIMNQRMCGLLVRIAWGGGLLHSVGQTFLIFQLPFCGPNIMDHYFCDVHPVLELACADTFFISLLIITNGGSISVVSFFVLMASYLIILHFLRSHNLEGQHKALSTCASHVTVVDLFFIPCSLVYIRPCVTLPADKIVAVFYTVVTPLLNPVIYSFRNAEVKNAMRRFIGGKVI
Summary of the method: as §1

OR4X2 (Homo sapiens) = OR4X2 (Homo sapiens) (UniProt Q8NGF9)
Sequence of OR4X2 (Homo sapiens) (Q8NGF9 whole entry): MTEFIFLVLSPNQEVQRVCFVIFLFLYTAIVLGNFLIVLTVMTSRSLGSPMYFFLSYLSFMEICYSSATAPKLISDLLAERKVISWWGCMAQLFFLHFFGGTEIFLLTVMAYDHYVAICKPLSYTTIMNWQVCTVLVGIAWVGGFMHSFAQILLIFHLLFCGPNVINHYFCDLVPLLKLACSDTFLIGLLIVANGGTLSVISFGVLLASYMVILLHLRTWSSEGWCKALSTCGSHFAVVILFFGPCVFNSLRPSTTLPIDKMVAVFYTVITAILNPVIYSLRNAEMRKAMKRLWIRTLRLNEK
Summary of the method: as §1

OR51A2 (Homo sapiens) = OR51A2 (Homo sapiens) (UniProt Q8NGJ7)
Sequence of OR51A2 (Homo sapiens) (Q8NGJ7 whole entry): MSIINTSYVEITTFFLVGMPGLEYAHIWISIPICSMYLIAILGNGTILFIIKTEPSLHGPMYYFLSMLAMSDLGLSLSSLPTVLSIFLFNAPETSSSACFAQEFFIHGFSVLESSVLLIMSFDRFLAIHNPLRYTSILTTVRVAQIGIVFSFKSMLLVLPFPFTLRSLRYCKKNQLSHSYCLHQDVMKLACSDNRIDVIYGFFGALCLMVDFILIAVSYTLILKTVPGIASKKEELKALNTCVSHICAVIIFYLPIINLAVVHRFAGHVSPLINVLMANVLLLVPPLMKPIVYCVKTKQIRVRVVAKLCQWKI
Summary of the method: as §1

OR4Q3 = system: OR4Q3
Sequence of OR4Q3 (as listed by the source): as the sequence (as listed by the source, stated change not applied) above, with A135T, F238L counted along it
Summary of the method: as §1

OR4Q2 (Homo sapiens) = OR4Q2 (Homo sapiens) (UniProt P0C623)
Sequence of OR4Q2 (Homo sapiens) (P0C623 as listed by the source): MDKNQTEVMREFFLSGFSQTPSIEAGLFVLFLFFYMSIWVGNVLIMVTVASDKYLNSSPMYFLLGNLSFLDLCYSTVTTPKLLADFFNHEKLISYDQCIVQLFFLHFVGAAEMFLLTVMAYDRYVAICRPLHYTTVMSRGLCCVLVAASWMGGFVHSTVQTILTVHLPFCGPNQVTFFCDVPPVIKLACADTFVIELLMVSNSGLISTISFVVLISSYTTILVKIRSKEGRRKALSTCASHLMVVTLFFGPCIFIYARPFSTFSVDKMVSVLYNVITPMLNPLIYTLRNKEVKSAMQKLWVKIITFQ
Summary of the method: as §1
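Further: active if original authors judged signal statistically different from baseline.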

Sequence of OR4P4 (Homo sapiens) (Q8NGL7 whole entry): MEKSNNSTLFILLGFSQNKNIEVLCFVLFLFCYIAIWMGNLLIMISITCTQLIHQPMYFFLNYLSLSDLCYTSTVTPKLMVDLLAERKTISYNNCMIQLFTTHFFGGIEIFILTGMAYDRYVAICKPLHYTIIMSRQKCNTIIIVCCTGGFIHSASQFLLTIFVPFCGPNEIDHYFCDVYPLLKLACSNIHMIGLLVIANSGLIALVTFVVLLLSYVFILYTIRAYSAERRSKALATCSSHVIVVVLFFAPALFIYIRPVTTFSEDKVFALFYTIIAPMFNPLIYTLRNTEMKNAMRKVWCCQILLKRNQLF

SMILES | odorant receptor agonist call (OR4P4 (Homo sapiens)) | odorant receptor agonist call (OR4Q3 (Homo sapiens)) | odorant receptor agonist call (OR4Q3 T135A) | odorant receptor agonist call (OR4S1 (Homo sapiens)) | odorant receptor agonist call (OR4S2 (Homo sapiens)) | odorant receptor agonist call (OR4X1 (Homo sapiens)) | odorant receptor agonist call (OR4X2 (Homo sapiens)) | odorant receptor agonist call (OR51A2 (Homo sapiens)) | odorant receptor agonist call (OR4Q3) | odorant receptor agonist call (OR4Q2 (Homo sapiens))
C=CCOC(=O)Cc1ccccc1 | inactive | inactive | inactive | inactive | inactive | inactive | inactive | inactive |  | 
CCCCOC(=O)c1ccccc1N |  | active |  |  |  |  |  |  | inactive | 
Cc1c([N+](=O)[O-])c(C)c([N+](=O)[O-])c(C(C)(C)C)c1[N+](=O)[O-] | inactive | inactive |  | inactive | inactive | inactive | inactive | inactive |  | inactive
